Measured values gathered from unrelated publications.
Each line is one published result; the experiments were not run side by side.
Target: Cyclin-dependent kinase 9 (CDK9, Homo sapiens, UniProt P50750)

C[C@@H]1CN(c2ccc3ncc(-c4ccc5[nH]nc(C6CC6)c5c4)n3n2)C[C@H](C)O1  remaining binding (binding, competition with immobilised ligand; 50 nM): 79%
O=C(O)[C@H]1[C@H](Cn2nnc3ccccc3c2=O)CC[C@@H]1C(=O)c1ccc(OCCC2CCOCC2)cc1  remaining binding (cell-free assay, competition with immobilised ligand; 1 µM): 72%
O=C(c1ccc(Nc2ncc(Cl)c(-c3ccc(Cl)s3)n2)cc1)N1CCC(N2CCCC2)CC1  remaining binding (binding, competition with immobilised ligand; 1 µM): 68%
c1cnn2ncc(-c3ccnc(N4CCC45COC5)n3)c2c1  remaining binding (binding; 1 µM): 93%
COc1ncc2cc3ccccc3nc2c1C#N  remaining binding (cell-free assay, competition with immobilised ligand; 5 µM): 91%
CO[C@H]1CC[C@H](CNc2ccc(S(=O)(=O)NC(=O)c3ccc(N4CCN(CC5=C(c6ccc(Cl)cc6)CC(C)(C)CC5)CC4)cc3Oc3cnc4[nH]ccc4c3)cc2[N+](=O)[O-])CC1  remaining binding (cell-free assay, competition with immobilised ligand; 1 µM): 91%
C[C@@H](c1ccc(-n2cnc3c(N)ncnc32)cc1)N1CCc2nn(C)c(Cc3ccccc3)c2C1=O  remaining binding (binding, competition with immobilised ligand; 0.1 µM): 85%
CCN1CCN(Cc2ccc(C(=O)Nc3ccc(C)c(Oc4ccc5c(c4)CC(=O)N5)c3)cc2C(F)(F)F)CC1  remaining binding (binding, competition with immobilised ligand; 1 µM): 100%
CN(c1nccc(-c2cnn3ncccc23)n1)C1CC1  remaining binding (binding; 1 µM): 100%
C=CC(=O)N1CCC(C(=O)NCC(=O)N2CCN(c3nc(-c4cnc(N)nc4C(F)F)nc(N4CCOCC4)n3)CC2)CC1  remaining binding (binding, competition with immobilised ligand; 1 µM): 98%
C[C@@H](c1cccc(C#N)c1)n1cc(Cl)cc(C(N)=O)c1=N  remaining binding (cell-free assay, competition with immobilised ligand; 1 µM): 91%
Cc1cnc(Nc2ccc(C(=O)N3CCC(N4CCCC4)CC3)cc2)nc1-c1cc2ccccc2s1  remaining binding (binding, competition with immobilised ligand; 1 µM): 82%
Cc1nccc(COC(=O)N2C[C@@H]3[C@@H](CNC(=O)c4ccc5[nH]nnc5c4)[C@@H]3C2)n1  remaining binding (cell-free assay, competition with immobilised ligand; 1 µM): 100%
N#Cc1ccccc1CSc1nnc2c(n1)[nH]c1ccccc12  remaining binding (binding, competition with immobilised ligand; 10 µM): 84%
Nc1c(C(=O)NCc2ccc(C(=O)NCCCC3CCCCC3)cc2)cnn1-c1ccccc1  remaining binding (cell-free assay, competition with immobilised ligand; 0.1 µM): 100%
Cc1cnn2ncc(-c3ccnc(N(C)C)n3)c2c1  remaining binding (binding; 1 µM): 91%
CS(=O)(=O)N1CCCC(NC(=O)[C@H](CCC2CCCCC2)NC(=O)c2ccc(CNc3ncnc4c3nnn4-c3ccccc3)cc2)C1 (some centres unmarked)  remaining binding (cell-free assay, competition with immobilised ligand; 0.1 µM): 87%
O=C(Nc1c[nH]nc1C(=O)NC1CCNCC1)c1cc(F)cc(F)c1  remaining binding (binding, competition with immobilised ligand; 1 µM): 72%
COc1ccc2c(O[C@@H]3C[C@H]4C(=O)N[C@]5(C(=O)O)CC5/C=C\CCCCC[C@H](NC(=O)OC5CCCC5)C(=O)N4C3)cc(-c3csc(NC(=O)C(C)C)n3)nc2c1C (some centres unmarked)  remaining binding (cell-free assay, competition with immobilised ligand; 1 µM): 83%
C[C@@H]1CCN(c2nccc(-c3cnn4ncccc34)n2)C1  remaining binding (binding; 1 µM): 87%
COc1cnc(Nc2cccc(S(N)(=O)=O)c2)nc1N1CCN(c2ccccc2)CC1  remaining binding (binding, competition with immobilised ligand; 1 µM): 100%
CC1CCCN1c1nccc(-c2cnn3ncccc23)n1 (centres unmarked)  remaining binding (binding; 1 µM): 100%
O=C(NCCCN1CCOCC1)c1ccc(Nc2ncc(Cl)c(-c3ccc(Cl)s3)n2)cc1  remaining binding (binding, competition with immobilised ligand; 1 µM): 56%
